Measurements collected from several papers.

Compound | test | test system | setting | measurement | result
O=[N+]([O-])c1ccc(-c2ccc(O)cc2)c2cccnc12 | – | male CD-1 mouse, plasma | oral, 5 mg/kg | Vd/F | 157 L/kg
Cc1ccc(C(=O)Nc2ccc(CN3CCN(C)CC3)c(C(F)(F)F)c2)cc1C#Cc1cnc2[nH]ncc2c1 | – | human, plasma | oral, 20 mg, healthy volunteers | half-life | 33.2 h
CNC(=O)n1ccc2cc(Oc3ccnc(NC(=O)c4ccc(C5CCN(CCO)CC5)cc4)c3)c(OCCOC)cc21 | – | human, plasma | oral, 35 mg, single dose, healthy volunteers | half-life | 21 h
N#C[C@@]12C[C@@H]1[C@@H](n1cnc3c(N[C@@H](C4CCC4)C4CC4)nc(I)nc31)[C@H](O)[C@@H]2O | chemical stability | simulated intestinal fluid | 2 h | compound remaining | 97.8%
NC(=S)NN=Cc1ncccc1N | – | human, plasma | oral, 100 mg | half-life | 1.5 h
CC(C)n1c(Nc2cccnc2)nc2cnc(Nc3ccc(N4CCN(C)CC4)cc3)nc21 | – | male human, plasma | oral, 100 mg, single dose | half-life | 35.4 h
Cn1cc(Nc2nc(N)nc(-c3cccc(-n4ccc5cc(C6CC6)cc(F)c5c4=O)c3CO)n2)cn1 | – | human, plasma | oral, 300 mg, single dose, fasted, healthy volunteers | half-life | 9.7 h
Cc1c(C(=O)O)ccc2c3n(nc12)[C@@H]1[C@H](C3)N(CC2CC2)[C@@]2(C(=O)Nc3cc(Cl)ccc32)[C@H]1c1cccc(Cl)c1F | – | female mouse, plasma | intravenous | Vd | 0.44 L/kg
COc1ccc([C@@H](O)c2cc(-c3ncnc4cc(N5CCOCC5)ccc34)c(F)cc2Cl)nn1 | – | human, plasma | oral, 400 mg, single dose, patients | half-life | 3.51 h
NS(=O)(=O)OC[C@@H]1C[C@@H](n2ccc3c(N[C@H]4CCc5ccccc54)ncnc32)C[C@@H]1O | – | human, plasma | intravenous, 35 mg/m², patients | half-life | 5.1 h
